The first series is described as follows: Partition coefficient (logP). As to conditions: octanol/water. It is filed as physicochemical. An outline of the steps: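 Shake-flask partitioning of the neutral amine species between 1-octanol and 0.1 N NaOH. Both phases were analysed by gas chromatography on 10% Apiezon L with 2% KOH on 80-100 mesh Chromosorb WAW. Observed log P was taken from the phase distribution.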
For the compound `CNC1C2CC[C@H]1c1ccccc12` (stereo in doubt; 11), the logP is on record as 2.47.

Compound `NC1C2CC[C@H]1c1ccccc12` (stereo in doubt; 19) yielded a logP of 2.08.

The series is the same for the next values; noted with them: octanol/water; read-out: logP.
Consider `CCN[C@@H]1CC2C[C@@H]1c1ccccc12`, for which the logP is 2.72. Regarding `CCCN[C@@H]1CC2C[C@@H]1c1ccccc12`, the logP is 3.3. `CN[C@@H]1CC2CC[C@@H]1c1ccccc12`: the logP was 2.68. Still for that read-out and setting: the figure for `N[C@@H]1CC2C[C@@H]1c1ccc(C(F)(F)F)cc12` is 3.21; for `CN[C@@H]1CC2C[C@@H]1c1ccccc12` it is 2.41. Same read-out and setting: then `N[C@@H]1CC2O[C@@H]1c1ccccc12`, with 0.75; and `N[C@H]1CC2O[C@@H]1c1ccccc12`, with 0.4. Same read-out and setting: then `N[C@H]1CC2C[C@@H]1c1ccc(C(F)(F)F)cc12`, with 2.91; and `N[C@H]1CC2C[C@@H]1c1ccccc12`, with 2. As to `CCCN[C@H]1CC2C[C@@H]1c1ccccc12`, the logP worked out at 3.13.

With `CN[C@@H]1CC2O[C@@H]1c1ccccc12`, the logP worked out at 0.91.

In the case of `CN[C@H]1CC2C[C@@H]1c1ccccc12`, the logP amounted to 2.32. Same read-out and setting: the figure for `N[C@@H]1CC2C[C@@H]1c1ccccc12` is 2.09. Same read-out and setting: then `N[C@H]1CC2CC[C@@H]1c1ccccc12`, with 2.29; and `CN[C@H]1CC2O[C@@H]1c1ccccc12`, with 0.59; and `N[C@@H]1CC2C[C@@H]1c1cc(C(F)(F)F)ccc12`, with 3.19. Still for that read-out and setting: then `CN[C@H]1CC2CC[C@@H]1c1ccccc12`, with 2.59; and `CCN[C@H]1CC2C[C@@H]1c1ccccc12`, with 2.62; and `N[C@H]1CC2C[C@@H]1c1cc(C(F)(F)F)ccc12`, with 2.85. As for `N[C@@H]1CC2CCC1c1ccccc12` (some centres undefined), the log partition coefficient (logP) was 2.32. Same read-out and setting: then `CNC1C2CC[C@H]1c1ccccc12` (stereo in doubt; 13), with 2.37. Regarding `NC1C2CC[C@H]1c1ccccc12` (stereo in doubt; 17), the logP was 2.13.

Broadly, the logP is the decadic logarithm of the partition coefficient of the neutral form, usually between octanol and water.

These data come from ChEMBL document CHEMBL1122416, “An extension of the f-fragment method for the calculation of hydrophobic constants (log P) of conformationally defined systems” (J Med Chem, 1983).
